Laboratory results as given in ChEMBL document CHEMBL1127299, “Inhibition of peptidylglycine alpha-amidating monooxygenase by N-substituted homocysteine analogs” (J Med Chem, 1994).
Non-standard residues stand in square brackets, D forms with d. Residues, ends and D or L forms follow the SMILES beside them. ξ: configuration not given here. *: point of attachment. Hydrocinnamoyl = O=C(CCc1ccccc1)*; hCys = N[C@@H](CCS)C(=O)O; Nle = CCCC[C@H](N)C(=O)O; Cbz = O=C(OCc1ccccc1)*; Boc = CC(C)(C)OC(=O)*; ξhCys = NC(CCS)C(=O)O; OBn = c1ccc(CO*)cc1

Columns and labels:
[1] = target: T1, Peptidylglycine alpha-amidating monooxygenase (Rattus norvegicus, UniProt P14925); test: Inhibitory activity against peptidylglycine alpha-amidating monooxygenase (PAM) was determined; format: functional
T1 sequence (P14925 whole entry): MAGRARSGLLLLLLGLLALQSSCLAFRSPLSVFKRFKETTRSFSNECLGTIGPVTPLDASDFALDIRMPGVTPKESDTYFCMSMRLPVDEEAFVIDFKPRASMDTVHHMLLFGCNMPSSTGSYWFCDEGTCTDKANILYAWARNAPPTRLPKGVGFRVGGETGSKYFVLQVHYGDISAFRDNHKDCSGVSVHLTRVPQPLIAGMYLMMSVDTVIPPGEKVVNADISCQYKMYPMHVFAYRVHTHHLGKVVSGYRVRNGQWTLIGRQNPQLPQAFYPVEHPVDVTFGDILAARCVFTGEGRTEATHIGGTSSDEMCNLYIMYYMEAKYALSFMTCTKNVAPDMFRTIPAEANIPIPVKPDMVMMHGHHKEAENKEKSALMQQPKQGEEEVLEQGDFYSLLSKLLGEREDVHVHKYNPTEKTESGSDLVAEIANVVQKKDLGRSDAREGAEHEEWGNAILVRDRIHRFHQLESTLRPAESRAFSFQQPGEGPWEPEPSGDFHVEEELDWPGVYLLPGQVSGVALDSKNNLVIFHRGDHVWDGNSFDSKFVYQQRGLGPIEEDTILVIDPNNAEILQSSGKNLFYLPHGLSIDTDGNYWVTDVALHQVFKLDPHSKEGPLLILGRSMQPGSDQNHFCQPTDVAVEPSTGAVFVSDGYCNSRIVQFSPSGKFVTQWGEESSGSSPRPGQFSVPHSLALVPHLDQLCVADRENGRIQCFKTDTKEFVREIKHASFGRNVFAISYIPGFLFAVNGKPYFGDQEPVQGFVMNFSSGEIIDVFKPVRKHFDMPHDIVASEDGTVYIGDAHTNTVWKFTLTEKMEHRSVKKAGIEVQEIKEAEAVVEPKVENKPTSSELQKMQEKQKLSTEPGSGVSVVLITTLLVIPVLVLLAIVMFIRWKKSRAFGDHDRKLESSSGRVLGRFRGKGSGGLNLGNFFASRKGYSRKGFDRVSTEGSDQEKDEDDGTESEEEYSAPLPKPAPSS
In short: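 Partially purified PAM (DEAE cartridge, then Sephacryl 300 SF), 13.5 μU, preincubated with inhibitor 20 min at room temperature in 150 mM TES pH 7.0 with 0.001% Triton-100. Started with N-dansyl-D-Tyr-Phe-Gly (2.0 μM) plus ascorbate (3 mM), quenched with EDTA. Seven or more concentrations in duplicate, three runs; IC50 by least squares on log dose–response.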

[2] = target: T2, Peptidylglycine alpha-amidating monooxygenase (Rattus norvegicus) (UniProt P14925); test: (§1) Inhibition of PAM on Substance P biosynthesis in the dorsal root ganglion (DRG) cell culture assay; format: functional, tissue-based; design: concentration or dose not given beside the values; details: concentration not given here
T2 sequence (whole entry): T1 sequence (P14925 whole entry)
In short: (§2)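 Rat primary dorsal root ganglion neurons cultured without ascorbate for six days. On day 6 inhibitor added (10 μM), then ascorbate 500 μM 12 h later, incubated overnight. SP measured by RIA with an antibody selective for SP over SP-Gly. SP-Gly found by treating a duplicate sample with 3.5 μg PAM and taking the difference in SP; percent inhibition.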

[3] = target: T2, Peptidylglycine alpha-amidating monooxygenase (Rattus norvegicus); test: as §1; format: functional, tissue-based; details: concentration not given here; in short: as §2

Compound	IC50 [1]	inhibition [2]	inhibition [3]
O=C(CCc1ccccc1)N[C@@H](Cc1ccccc1)C(=O)NC(CCS)C(=O)OCc1ccccc1 (stereo partly specified) (Hydrocinnamoyl-Phe-[ξhCys]-OBn)	> 10000 nM		
CCC(C)CC(=O)N[C@@H](Cc1ccccc1)C(=O)N[C@@H](CCS)C(=O)O (stereo partly specified)	29 nM	10%	
NC(=O)C[C@H](NC(=O)[C@H](Cc1ccccc1)NC(=O)CCc1ccccc1)C(=O)O (Hydrocinnamoyl-Phe-Asn-OH)	> 10000 nM		
CC(C)(C)OC(=O)N[C@H](Cc1ccccc1)C(=O)N[C@@H](Cc1ccccc1)C(=O)N[C@@H](CCS)C(=O)O	39 nM	34%	
CC(C)(C)OC(=O)N[C@H](Cc1ccc(O)cc1)C(=O)N[C@@H](Cc1ccccc1)C(=O)N[C@@H](CO)C(=O)O	> 10000 nM		
O=C(O)C[C@H](NC(=O)[C@H](Cc1ccccc1)NC(=O)CCc1ccccc1)C(=O)O (Hydrocinnamoyl-Phe-Asp-OH)	> 10000 nM		
CC(C)(C)OC(=O)N[C@H](Cc1ccc(O)cc1)C(=O)N[C@@H](Cc1ccccc1)C(=O)N[C@@H](CS)C(=O)O	340 nM		
O=C(CCc1ccccc1)N[C@@H](Cc1ccccc1)C(=O)NC1CCSC1=O (stereo partly specified)	> 10000 nM	37%	
O=C(O)CC[C@H](NC(=O)[C@H](Cc1ccccc1)NC(=O)CCc1ccccc1)C(=O)O (Hydrocinnamoyl-Phe-Glu-OH)	> 10000 nM		
O=C(CCc1ccccc1)NC(CCS)C(=O)O (stereo unspecified)	7500 nM		
O=C(O)CNC(=O)[C@H](Cc1ccccc1)NC(=O)[C@@H](Cc1ccc(O)cc1)NC(=O)OCc1ccccc1	3500 nM		
O=C(N[C@@H](Cc1ccccc1)C(=O)NC(CCS)C(=O)O)c1cc2ccccc2[nH]1 (stereo partly specified)	8 nM	42%	
O=C(CCc1ccccc1)N[C@@H](Cc1ccccc1)C(=O)N[C@H](CCS)C(=O)O	610 nM		
C[C@H](NC(=O)[C@H](Cc1ccccc1)NC(=O)[C@@H](Cc1ccc(O)cc1)NC(=O)OC(C)(C)C)C(=O)O	> 10000 nM		
CC(C)C[C@H](NC(=O)CCc1ccccc1)C(=O)NC(CCS)C(=O)O (stereo partly specified) (Hydrocinnamoyl-Leu-[ξhCys]-OH)	300 nM		
O=C(N[C@@H](Cc1ccccc1)C(=O)N[C@@H](CCS)C(=O)O)OCc1ccccc1 (Cbz-Phe-[hCys]-OH)	18 nM	40%	
CC(C)(C)OC(=O)N[C@@H](Cc1ccccc1)C(=O)N[C@@H](CCS)C(=O)O (Boc-Phe-[hCys]-OH)	53 nM		
CSCC[C@H](NC(=O)CCc1ccccc1)C(=O)NC(CCS)C(=O)O (stereo partly specified)	18 nM		
CC(C)(C)OC(=O)N[C@H](Cc1ccc(O)cc1)C(=O)N[C@@H](Cc1ccccc1)C(=O)NCC(=O)O	4000 nM		
CC(C)[C@H](NC(=O)CCc1ccccc1)C(=O)NC(CCS)C(=O)O (stereo partly specified) (Hydrocinnamoyl-Val-[ξhCys]-OH)	160 nM		
CN(C)c1cccc2c(S(=O)(=O)N[C@H](Cc3ccc(O)cc3)C(=O)N[C@@H](Cc3ccccc3)C(=O)NCC(=O)O)cccc12	4200 nM		
O=C(CCc1ccc(Cl)c(Cl)c1)N[C@@H](Cc1ccccc1)C(=O)NC(CCS)C(=O)O (stereo partly specified)	55 nM	37%	
O=C(CCc1ccccc1)N[C@@H](Cc1ccccc1)C(=O)N[C@@H](CS)C(=O)O (Hydrocinnamoyl-Phe-Cys-OH)	330 nM		
O=C(CCc1ccccc1)N[C@@H](Cc1ccccc1)C(=O)NC(CCS)C(=O)O (stereo partly specified)	15 nM	28%	
O=C(CCc1ccccc1)N[C@@H](Cc1ccccc1)C(=O)NCCCS	1600 nM		
O=C(N[C@@H](Cc1ccccc1)C(=O)NC(CCS)C(=O)O)c1ccc2ccccc2c1 (stereo partly specified)	10 nM	67%	
CCCC[C@H](NC(=O)CCc1ccccc1)C(=O)NC(CCS)C(=O)O (stereo partly specified) (Hydrocinnamoyl-[Nle]-[ξhCys]-OH)	23 nM		7%
O=C(CCc1ccccc1)N[C@@H](Cc1ccccc1)C(=O)N[C@@H](CCS)C(=O)O	10 nM	25%	
N[C@H](Cc1ccc(O)cc1)C(=O)N[C@@H](Cc1ccccc1)C(=O)NCC(=O)O	> 10000 nM		
O=C(COc1ccccc1)N[C@@H](Cc1ccccc1)C(=O)NC(CCS)C(=O)O (stereo partly specified)	14 nM	22%	
